Assay results taken from ChEMBL document CHEMBL1142077, “Inhibition of Plasmodium falciparum oocyst production by membrane-permeant cysteine protease inhibitor E64d” (2007).
The source made the active and inactive calls. The rule behind the calls is not given here.

Legend:
Plasmodium falciparum [1] = experiment: Inhibition of Pfs230 processing after 1 hrs in Plasmodium falciparum 3D7 at 10 uM in emergence medium with 0.001% saponin; format: functional, organism-based
Outline: (§1)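 Mature stage V 3D7 gametocytes preincubated 1 h at 37°C in complete RPMI 1640 with inhibitor or DMSO (saponin 0.001% present or absent during this incubation). Cells then pelleted and resuspended in an equal volume of emergence medium (10 µM xanthurenic acid, glucose, NaCl, 8 mM Tris-Cl pH 8.2) at RT. Medium harvested after 1 h and clarified by centrifugation. Readout: immunoblot with Pfs230 region A (aa 304–378) antibodies, scoring 47-kDa and 35-kDa fragments.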

Plasmodium falciparum [2] = experiment: Inhibition of Pfs230 processing after 1 hrs in Plasmodium falciparum 3D7 at 100 uM in emergence medium; format: functional, organism-based; outline: as §1
Plasmodium falciparum [3] = experiment: Inhibition of exflagellation after 1 hrs in Plasmodium falciparum 3D7 at 10 uM in emergence medium; format: functional, organism-based
Outline: (§2)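 Mature 3D7 gametocytes incubated 1 h with inhibitor or an equal volume of DMSO, then pelleted. Gametogenesis triggered by adding an equal volume of emergence medium (xanthurenic acid, pH 8.2, RT). Scored on Giemsa-stained thin smears before and 15 min after the stimulus (emergence), and by bright-field observation of exflagellation centers 15–30 min after the stimulus.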

Plasmodium falciparum [4] = experiment: Inhibition of Pfs230 processing after 1 hrs in Plasmodium falciparum 3D7 at 10 uM in emergence medium; format: functional, organism-based; outline: as §1
Plasmodium falciparum [5] = experiment: Inhibition of gametogenesis after 1 hrs in Plasmodium falciparum 3D7 at 10 uM in emergence medium; format: functional, organism-based; outline: as §2
Plasmodium falciparum [6] = experiment: Inhibition of oocyst production after 7 days in Anopheles stephensi SxK Nij fed human serum infected with Plasmodium falciparum NF54 stage V gametocyte at 100 uM for 1 hr; format: functional
Outline: (§3)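 Isolate NF54 stage V gametocytes treated for stated times with 100 µM inhibitor or DMSO, pelleted onto packed erythrocytes in normal human serum with active complement, membrane-fed (39°C) to Anopheles stephensi SxK Nij for 10 min; mosquitoes kept 7 days at 26°C. Midguts mercurochrome-stained, oocysts counted, 16 to 20 mosquitoes per feeding; geometric mean oocysts per midgut versus control; Kruskal-Wallis.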

Plasmodium falciparum [7] = experiment: Inhibition of gametogenesis after 1 hrs in Plasmodium falciparum 3D7 at 100 uM in emergence medium; format: functional, organism-based
Plasmodium falciparum [8] = experiment: Inhibition of oocyst production after 7 days in Anopheles stephensi SxK Nij fed human serum infected with Plasmodium falciparum NF54 stage V gametocyte at 100 uM for 15 min; format: functional; outline: as §3
Plasmodium falciparum [9] = experiment: Inhibition of oocyst production after 7 days in Anopheles stephensi SxK Nij fed human serum infected with Plasmodium falciparum 3D7 stage V gametocyte at 10 uM for 1 hr; format: functional, organism-based
Outline: (§4)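 Strain 3D7 stage V gametocyte cultures treated 1 h with inhibitor or DMSO, 0.3 ml pelleted onto 150 µl packed erythrocytes, supernatant replaced by 120 µl normal human serum with active complement; membrane feeder at 39°C, mosquitoes gorge 10 min, kept 7 days at 26°C, >80% humidity. Midguts mercurochrome-stained, oocysts counted; geometric mean per midgut versus DMSO control gives percent reduction; Kruskal-Wallis.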

Plasmodium falciparum [10] = experiment: Gametocyte morphology as exflagellation after 15-30 min in Plasmodium falciparum 3D7 at 100 uM for 1hr in emergence medium; format: functional, organism-based
Plasmodium falciparum [11] = experiment: Inhibition at day 7 of Plasmodium falciparum 3D7 oocyst production in human serum at 100 uM for 1 hrs prior to feeding Anopheles stephensi SxK Nij; format: functional; conditions: 3D7, Serum; outline: as §4
Plasmodium falciparum [12] = experiment: Inhibition of oocyst production after 7 days in Anopheles stephensi SxK Nij fed human serum infected with Plasmodium falciparum NF54 stage V gametocyte at 100 uM for 30 min; format: functional; outline: as §3

Structure (SMILES) | Activity (Plasmodium falciparum [1]) | Activity (Plasmodium falciparum [2]) | Activity (Plasmodium falciparum [3]) | Activity (Plasmodium falciparum [4]) | Activity (Plasmodium falciparum [5]) | inhibition at 100 µM (Plasmodium falciparum [6]) [%] | Activity (Plasmodium falciparum [7]) | inhibition at 100 µM (Plasmodium falciparum [8]) [%] | Activity (Plasmodium falciparum [9]) | Activity (Plasmodium falciparum [10]) | inhibition at 100 µM (Plasmodium falciparum [11]) [%] | inhibition at 100 µM (Plasmodium falciparum [12]) [%]
CC(C)C[C@H](NC(=O)C(CCc1ccccc1)NC(=O)CF)C(=O)NC(=O)N1CCOCC1 (some centres not stated) | Active | inactive | inactive | inactive | inactive | – | – | – | – | – | – | –
CCOC(=O)[C@H]1O[C@@H]1C(=O)N[C@@H](CC(C)C)C(=O)NCCC(C)C [ALOXISTATIN] | – | – | – | – | – | 100 | inactive | 79 | inactive | inactive | 81 | 98
